Experimental data as given in ChEMBL document CHEMBL3098102, “1,2,3-Triazole-derived naphthalimides as a novel type of potential antimicrobial agents: synthesis, antimicrobial activity, interaction with calf thymus DNA and human serum albumin” (Bioorg Med Chem Lett, 2014).
Values after ≈ are worked out from the molar mass of the structure shown.

Experiments:
Assay type in all cases: functional
[1] = system: Saccharomyces cerevisiae; test: Antimicrobial activity against Saccharomyces cerevisiae by two-fold serial dilution method
Procedure, shortened: (§1)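 MIC read by broth microdilution in microdilution plates.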

[2] = system: Aspergillus flavus; test: Antimicrobial activity against Aspergillus flavus after 24 hrs by two-fold serial dilution method; procedure, shortened: as §1
[3] = system: Candida albicans; test: Antimicrobial activity against Candida albicans after 24 hrs by two-fold serial dilution method; procedure, shortened: as §1
[4] = system: Shigella dysenteriae; test: Antimicrobial activity against Shigella dysenteriae after 24 hrs by two-fold serial dilution method
[5] = system: Pseudomonas aeruginosa; test: Antimicrobial activity against Pseudomonas aeruginosa after 24 hrs by two-fold serial dilution method; procedure, shortened: as §1
[6] = system: Escherichia coli; test: Antimicrobial activity against Escherichia coli DH52 after 24 hrs by two-fold serial dilution method; conditions: DH52, 24 h
[7] = Antimicrobial activity against Bacillus proteus after 24 hrs by two-fold serial dilution method; procedure, shortened: as §1
[8] = system: Micrococcus luteus; test: Antimicrobial activity against Micrococcus luteus ATCC 4698 after 24 hrs by two-fold serial dilution method; conditions: ATCC 4698, 24 h
[9] = system: Bacillus subtilis; test: Antimicrobial activity against Bacillus subtilis after 24 hrs by two-fold serial dilution method; procedure, shortened: as §1
[10] = system: Staphylococcus aureus; test: Antimicrobial activity against methicillin-resistant Staphylococcus aureus N315 after 24 hrs by two-fold serial dilution method; conditions: N315, 24 h
[11] = system: Staphylococcus aureus; test: Antimicrobial activity against Staphylococcus aureus ATCC 25923 after 24 hrs by two-fold serial dilution method; conditions: ATCC 25923, 24 h
[12] = system: Escherichia coli; test: Ratio of chloromycin MIC to compound MIC for Escherichia coli DH52 after 24 hrs by two-fold serial dilution method

Cl.Cl.O=C1c2cccc3c(Br)ccc(c23)C(=O)N1N(Cc1cn(Cc2cccc(F)c2)nn1)Cc1cn(Cc2cccc(F)c2)nn1
MIC [1]: > 512 µg/mL
MIC [2]: 32 µg/mL
MIC [3]: > 512 µg/mL
MIC [4]: > 512 µg/mL
MIC [5]: > 512 µg/mL
MIC [6]: 16 µg/mL
MIC [7]: > 512 µg/mL
MIC [8]: 256 µg/mL
MIC [9]: > 512 µg/mL
MIC [10]: > 512 µg/mL
MIC [11]: > 512 µg/mL

O=C1c2cccc3c(Br)ccc(c23)C(=O)N1N(Cc1cn(Cc2ccc(F)cc2)nn1)Cc1cn(Cc2ccc(F)cc2)nn1
MIC [1]: > 512 µg/mL
MIC [2]: > 512 µg/mL
MIC [3]: > 512 µg/mL
MIC [4]: > 512 µg/mL
MIC [5]: > 512 µg/mL
MIC [6]: 32 µg/mL (≈ 47.8 µM)
MIC [7]: > 512 µg/mL
MIC [8]: 512 µg/mL (≈ 765 µM)
MIC [9]: > 512 µg/mL
MIC [10]: > 512 µg/mL
MIC [11]: > 512 µg/mL

CCCCCCn1cc(CN(Cc2cn(CCCCCC)nn2)N2C(=O)c3cccc4c(Br)ccc(c34)C2=O)nn1
MIC [1]: > 512 µg/mL
MIC [2]: 64 µg/mL (≈ 103 µM)
MIC [3]: > 512 µg/mL
MIC [4]: > 512 µg/mL
MIC [5]: 512 µg/mL (≈ 824 µM)
MIC [6]: 512 µg/mL (≈ 824 µM)
MIC [7]: > 512 µg/mL
MIC [8]: > 512 µg/mL
MIC [9]: > 512 µg/mL
MIC [10]: > 512 µg/mL
MIC [11]: > 512 µg/mL

CCCCCCn1cc(CN(Cc2cn(CCCCCC)nn2)N2C(=O)c3cccc4c(Br)ccc(c34)C2=O)nn1.Cl.Cl
MIC [1]: > 512 µg/mL
MIC [2]: 32 µg/mL
MIC [3]: > 512 µg/mL
MIC [4]: > 512 µg/mL
MIC [5]: 512 µg/mL
MIC [6]: 512 µg/mL
MIC [7]: > 512 µg/mL
MIC [8]: 512 µg/mL
MIC [9]: > 512 µg/mL
MIC [10]: > 512 µg/mL
MIC [11]: > 512 µg/mL

Cl.Cl.Cl.Cl.Cl.Cl.O=C1c2cccc3c(Br)ccc(c23)C(=O)N1N(Cc1cn(Cc2ccc(Cl)cc2Cl)nn1)Cc1cn(Cc2ccc(Cl)cc2Cl)nn1
Ratio [12]: 2
MIC [1]: > 512 µg/mL
MIC [2]: 32 µg/mL
MIC [3]: > 512 µg/mL
MIC [4]: > 512 µg/mL
MIC [5]: > 512 µg/mL
MIC [6]: 4 µg/mL
MIC [7]: > 512 µg/mL
MIC [8]: 256 µg/mL
MIC [9]: > 512 µg/mL
MIC [10]: > 512 µg/mL
MIC [11]: > 512 µg/mL

O=C1c2cccc3c(Br)ccc(c23)C(=O)N1N(Cc1cn(Cc2ccc(F)cc2F)nn1)Cc1cn(Cc2ccc(F)cc2F)nn1
MIC [1]: > 512 µg/mL
MIC [2]: > 512 µg/mL
MIC [3]: > 512 µg/mL
MIC [4]: > 512 µg/mL
MIC [5]: > 512 µg/mL
MIC [6]: 64 µg/mL (≈ 90.7 µM)
MIC [7]: > 512 µg/mL
MIC [8]: 512 µg/mL (≈ 726 µM)
MIC [9]: 256 µg/mL (≈ 363 µM)
MIC [10]: > 512 µg/mL
MIC [11]: > 512 µg/mL

O=C1c2cccc3c(Br)ccc(c23)C(=O)N1N(Cc1cn(Cc2cccc(F)c2)nn1)Cc1cn(Cc2cccc(F)c2)nn1
MIC [1]: > 512 µg/mL
MIC [2]: 32 µg/mL (≈ 47.8 µM)
MIC [3]: > 512 µg/mL
MIC [4]: > 512 µg/mL
MIC [5]: > 512 µg/mL
MIC [6]: 16 µg/mL (≈ 23.9 µM)
MIC [7]: > 512 µg/mL
MIC [8]: 256 µg/mL (≈ 382 µM)
MIC [9]: > 512 µg/mL
MIC [10]: > 512 µg/mL
MIC [11]: > 512 µg/mL

O=C1c2cccc3c(Br)ccc(c23)C(=O)N1N(Cc1cn(Cc2ccc(Cl)c(Cl)c2)nn1)Cc1cn(Cc2ccc(Cl)c(Cl)c2)nn1
Ratio [12]: 2
MIC [1]: 64 µg/mL (≈ 83 µM)
MIC [2]: > 512 µg/mL
MIC [3]: 256 µg/mL (≈ 332 µM)
MIC [4]: > 512 µg/mL
MIC [5]: 256 µg/mL (≈ 332 µM)
MIC [6]: 1 µg/mL (≈ 1.3 µM)
MIC [7]: 512 µg/mL (≈ 664 µM)
MIC [8]: > 512 µg/mL
MIC [9]: > 512 µg/mL
MIC [10]: > 512 µg/mL
MIC [11]: > 512 µg/mL

OC(Cn1cncn1)(Cn1cncn1)c1ccc(F)cc1F [FLUCONAZOLE]
MIC [1]: 4 µg/mL (≈ 13.1 µM)
MIC [2]: 256 µg/mL (≈ 836 µM)
MIC [3]: 2 µg/mL (≈ 6.53 µM)

Cl.Cl.Cl.Cl.O=C1c2cccc3c(Br)ccc(c23)C(=O)N1N(Cc1cn(Cc2ccccc2Cl)nn1)Cc1cn(Cc2ccccc2Cl)nn1
Ratio [12]: 2
MIC [1]: > 512 µg/mL
MIC [2]: > 512 µg/mL
MIC [3]: 64 µg/mL
MIC [4]: > 512 µg/mL
MIC [5]: > 512 µg/mL
MIC [6]: 4 µg/mL
MIC [7]: > 512 µg/mL
MIC [8]: 128 µg/mL
MIC [9]: > 512 µg/mL
MIC [10]: 512 µg/mL
MIC [11]: > 512 µg/mL

O=C1c2cccc3c(Br)ccc(c23)C(=O)N1N(Cc1cn(Cc2ccc(Cl)cc2)nn1)Cc1cn(Cc2ccc(Cl)cc2)nn1
Ratio [12]: 2
MIC [1]: > 512 µg/mL
MIC [2]: > 512 µg/mL
MIC [3]: > 512 µg/mL
MIC [4]: 256 µg/mL (≈ 364 µM)
MIC [5]: 512 µg/mL (≈ 729 µM)
MIC [6]: 2 µg/mL (≈ 2.85 µM)
MIC [7]: > 512 µg/mL
MIC [8]: 64 µg/mL (≈ 91.1 µM)
MIC [9]: 256 µg/mL (≈ 364 µM)
MIC [10]: > 512 µg/mL
MIC [11]: > 512 µg/mL

O=C1c2cccc3c(Br)ccc(c23)C(=O)N1N(Cc1cn(Cc2ccc(Cl)cc2Cl)nn1)Cc1cn(Cc2ccc(Cl)cc2Cl)nn1
Ratio [12]: 2
MIC [1]: > 512 µg/mL
MIC [2]: 32 µg/mL (≈ 41.5 µM)
MIC [3]: > 512 µg/mL
MIC [4]: > 512 µg/mL
MIC [5]: > 512 µg/mL
MIC [6]: 8 µg/mL (≈ 10.4 µM)
MIC [7]: > 512 µg/mL
MIC [8]: 256 µg/mL (≈ 332 µM)
MIC [9]: > 512 µg/mL
MIC [10]: > 512 µg/mL
MIC [11]: > 512 µg/mL
